Laboratory results: ChEMBL document CHEMBL1134791, “2- and 3-substituted 1,4-naphthoquinone derivatives as subversive substrates of trypanothione reductase and lipoamide dehydrogenase from Trypanosoma cruzi: synthesis and correlation between redox cycling activities and in vitro cytotoxicity” (J Med Chem, 2001)

Key:
Leishmania donovani = assay: In vitro antiparasitic activity against Leishmania donovani was tested by sigmoidal regression analysis; format: functional
Summary of the method: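 Mouse peritoneal macrophages (female CD1, starch-elicited, harvested 24 h) infected with L. donovani amastigotes (strain MHOM/ET/67/L82, hamster spleen) or T. cruzi Y-strain trypomastigotes (5:1, from MDCK overlay). Infected cells exposed to a 3-fold dilution series in quadruplicate for 5 days (L. donovani) or 3 days (T. cruzi). Giemsa-stained slides scored for % macrophages cleared of amastigotes versus untreated cultures. ED50 by sigmoidal regression.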

[1] = target: Trypanothione reductase (Trypanosoma cruzi) (UniProt P28593); assay: The second order rate constant of the TcTR (Trypanosoma cruzi trypanothione reductase) catalyzed […].
Trypanothione reductase (Trypanosoma cruzi), sequence (P28593 whole entry, looked up): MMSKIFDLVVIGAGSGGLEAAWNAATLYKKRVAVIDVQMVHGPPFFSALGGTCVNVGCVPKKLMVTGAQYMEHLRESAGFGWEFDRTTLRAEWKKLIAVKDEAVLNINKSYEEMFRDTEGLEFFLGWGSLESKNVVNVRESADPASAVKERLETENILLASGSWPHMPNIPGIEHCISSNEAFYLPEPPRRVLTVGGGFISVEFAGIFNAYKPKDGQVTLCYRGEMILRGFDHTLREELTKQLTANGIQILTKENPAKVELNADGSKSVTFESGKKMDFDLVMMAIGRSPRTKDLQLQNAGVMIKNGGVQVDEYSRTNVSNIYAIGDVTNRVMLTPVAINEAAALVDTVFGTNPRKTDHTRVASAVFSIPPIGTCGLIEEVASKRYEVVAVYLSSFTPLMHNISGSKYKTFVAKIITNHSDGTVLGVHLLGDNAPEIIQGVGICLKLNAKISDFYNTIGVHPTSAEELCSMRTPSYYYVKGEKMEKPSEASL
Summary of the method: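 Recombinant TcTR (0.6 U) in 20 mM Hepes, 1 mM EDTA, 0.15 M KCl, pH 7.25 at 22 °C, with 200 µM NADPH and naphthoquinone at five concentrations (0–100 µM) in 1% DMSO. NADPH oxidation at 340 nm; intrinsic oxidase rate not subtracted. Km and Vmax from nonlinear Michaelis–Menten fit; kcat and kcat/Km calculated.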

[2] = target: Trypanothione reductase (Trypanosoma cruzi) (UniProt P28593); assay: Rate of NADPH oxidation by TcTR in presence of 100 uM NQ was determined in comparison to intrinsic oxidase activity
Summary of the method: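 Quinone reductase activity of recombinant TcTR measured as NADPH oxidation at 340 nm. Buffer was 20 mM Hepes, 1 mM EDTA, 0.15 M KCl, pH 7.25, with 250 µM NADPH at 25 °C. Rate with naphthoquinone (100 µM for line 8, 25 µM for line 9) divided by intrinsic oxidase rate of enzyme plus NADPH alone. Mean of at least two measurements.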

Compound | k cat/Km [1] | x fold [2] | ED50 (Leishmania donovani) [µM]
CC1=C(NCCCNCCC/N=C2/C(=O)c3ccccc3C(O)=C2C)C(=O)c2ccccc2C1=O |  | 4 | 
CC1=C(NCCCNCCCCNCCCN)C(=O)c2c(O)cccc2C1=O |  |  | > 30
CC1=C(NCCCCN)C(=O)c2ccccc2C1=O |  |  | > 12.5
CN1CCN(C(=O)CCC2=C(CCC(=O)N3CCN(C)CC3)C(=O)c3c(O)cccc3C2=O)CC1 |  |  | > 62
CC1=C(CCCC(=O)N2CCN(C)CC2)C(=O)c2ccccc2C1=O |  |  | 32
CC1=C(O)c2ccccc2C(=O)/C1=N\CCCN1CCN(C)CC1 |  | 2 | 
O=C(O)CCCC1=C(CCCC(=O)O)C(=O)c2c(O)cccc2C1=O |  |  | > 87
O=C(O)CCC1=C(CCC(=O)O)C(=O)c2c(O)cccc2C1=O |  |  | > 93
CC1=C(NCCCNCCCN)C(=O)c2c(O)cccc2C1=O |  | 2 | > 30
O=C(O)CCCCC1=C(CCCCC(=O)O)C(=O)c2c(O)cccc2C1=O |  |  | > 80
CC1=C(CCCCC(=O)O)C(=O)c2c(O)cccc2C1=O |  |  | 56
CC1=C(CCCCCNC(=O)OC(C)(C)C)C(=O)c2c(O)cccc2C1=O |  |  | 33.8
CN1CCN(CCCNC(=O)CCC2=C(CCC(=O)NCCCN3CCN(C)CC3)C(=O)c3c(O)cccc3C2=O)CC1 |  |  | > 50
CC1=C(CCCCNC(=O)OC(C)(C)C)C(=O)c2c(O)cccc2C1=O |  |  | 14.2
CC1=C(CCCCC(=O)NCCCN2CCN(CCCNC(=O)CCCCC3=C(C)C(=O)c4cccc(O)c4C3=O)CC2)C(=O)c2c(O)cccc2C1=O |  |  | 29.6
CC1=C(CCNC(=O)OC(C)(C)C)C(=O)c2c(O)cccc2C1=O |  |  | 11.8
CN1CCN(CCCNC(=O)CCCCC2=C(CCCCC(=O)NCCCN3CCN(C)CC3)C(=O)c3c(O)cccc3C2=O)CC1 |  |  | 38.2
CN(C)CCCN1CCN(CC2=C(N3CCN(CCCN(C)C)CC3)C(=O)c3ccccc3C2=O)CC1 |  | 3.9 | 
CC1=C(NCCCN2CCN(CCCN)CC2)C(=O)c2c(O)cccc2C1=O |  | 6.4 | 
CC1=C(CCCCCC(=O)O)C(=O)c2ccccc2C1=O |  |  | 18
CC1=C(CCNC(=O)OC(C)(C)C)C(=O)c2ccccc2C1=O |  |  | 8.8
CC1=C(CCC(=O)N2CCN(C)CC2)C(=O)c2ccccc2C1=O |  | 19 | 87
CC1=C(CCCCCC(=O)O)C(=O)c2c(O)cccc2C1=O |  |  | 28
CC1=C(CCC(=O)N2CCN(C)CC2)C(=O)c2c(O)cccc2C1=O |  | 38 | > 88
CC1=C(CCCC(=O)O)C(=O)c2c(O)cccc2C1=O |  |  | > 109
CC1=C(CCCCC(=O)O)C(=O)c2ccccc2C1=O |  |  | 39
O=C(O)CCCCCC1=C(CCCCCC(=O)O)C(=O)c2ccccc2C1=O |  |  | > 74
CC1=C(CCCCNC(=O)OC(C)(C)C)C(=O)c2ccccc2C1=O |  |  | 16.5
CC1=C(CCCCCNC(=O)OC(C)(C)C)C(=O)c2ccccc2C1=O |  |  | 12.5

Now from value to compound, other results behind:

k cat/Km [1] | x fold [2] | Compound | ED50 (Leishmania donovani) [µM]
2.3 10e4 M-1 s-1 |  | CC1=C(CCC(=O)NCCCNCCCNC(=O)CCC2=C(C)C(=O)c3ccccc3C2=O)C(=O)c2ccccc2C1=O | > 51
4.5 10e4 M-1 s-1 |  | CC1=C(CCC(=O)NCCCNCCCNC(=O)CCC2=C(C)C(=O)c3cccc(O)c3C2=O)C(=O)c2c(O)cccc2C1=O | > 49
2.3 10e4 M-1 s-1 |  | CC1=C(CCCCCC(=O)NCCCNCCCNC(=O)CCCCCC2=C(C)C(=O)c3ccccc3C2=O)C(=O)c2ccccc2C1=O | 22.8
8.4 10e4 M-1 s-1 |  | CC1=C(CCCCC(=O)NCCCN2CCN(CCCNC(=O)CCCCC3=C(C)C(=O)c4ccccc4C3=O)CC2)C(=O)c2ccccc2C1=O | 31.3
 | 11 | CC1=C(CCCC(=O)NCCCN2CCN(C)CC2)C(=O)c2ccccc2C1=O | > 76
4.2 10e4 M-1 s-1 |  | CC1=C(CCCC(=O)NCCCN2CCN(CCCNC(=O)CCCC3=C(C)C(=O)c4ccccc4C3=O)CC2)C(=O)c2ccccc2C1=O | 14.7
3.5 10e4 M-1 s-1 |  | CC1=C(CCCC(=O)NCCCN2CCN(CCCNC(=O)CCCC3=C(C)C(=O)c4cccc(O)c4C3=O)CC2)C(=O)c2c(O)cccc2C1=O | 38.5
5.1 10e4 M-1 s-1 |  | CC1=C(CCC(=O)NCCCN2CCN(CCCNC(=O)CCC3=C(C)C(=O)c4cccc(O)c4C3=O)CC2)C(=O)c2c(O)cccc2C1=O | > 44
16.8 10e4 M-1 s-1 |  | CC1=C(CCCCCC(=O)NCCCN2CCN(CCCNC(=O)CCCCCC3=C(C)C(=O)c4cccc(O)c4C3=O)CC2)C(=O)c2c(O)cccc2C1=O | 17.4
7.7 10e4 M-1 s-1 |  | CC1=C(CCC(=O)NCCCCNCCCNC(=O)CCC2=C(C)C(=O)c3cccc(O)c3C2=O)C(=O)c2c(O)cccc2C1=O | > 48
4.8 10e4 M-1 s-1 |  | CC1=C(CCCCCC(=O)NCCCCNCCCNC(=O)CCCCCC2=C(C)C(=O)c3ccccc3C2=O)C(=O)c2ccccc2C1=O | 5.4
13 10e4 M-1 s-1 |  | CC1=C(CCCCC(=O)NCCCCNCCCNC(=O)CCCCC2=C(C)C(=O)c3cccc(O)c3C2=O)C(=O)c2c(O)cccc2C1=O | 7.8
5.1 10e4 M-1 s-1 |  | CC1=C(CCC(=O)NCCCCNCCCNC(=O)CCC2=C(C)C(=O)c3ccccc3C2=O)C(=O)c2ccccc2C1=O | > 50
 | 220 | CN1CCN(C(=O)CCCC2=C(CCCC(=O)N3CCN(C)CC3)C(=O)c3c(O)cccc3C2=O)CC1 | > 48
1.6 10e4 M-1 s-1 |  | CC1=C(CCCC(=O)NCCCNCCCNC(=O)CCCC2=C(C)C(=O)c3ccccc3C2=O)C(=O)c2ccccc2C1=O | > 49
3.6 10e4 M-1 s-1 |  | CC1=C(CCCC(=O)NCCCCNCCCNC(=O)CCCC2=C(C)C(=O)c3cccc(O)c3C2=O)C(=O)c2c(O)cccc2C1=O | > 46
13.3 10e4 M-1 s-1 |  | CC1=C(CCCCCC(=O)NCCCCNCCCNC(=O)CCCCCC2=C(C)C(=O)c3cccc(O)c3C2=O)C(=O)c2c(O)cccc2C1=O | 34.8
 | 14 | CC1=C(CCCC(=O)N2CCN(C)CC2)C(=O)c2c(O)cccc2C1=O | 82
14.5 10e4 M-1 s-1 |  | CC1=C(CCCCCC(=O)NCCCNCCCNC(=O)CCCCCC2=C(C)C(=O)c3cccc(O)c3C2=O)C(=O)c2c(O)cccc2C1=O | 10.3
0.8 10e4 M-1 s-1 |  | CC1=C(CCCCC(=O)NCCCNCCCNC(=O)CCCCC2=C(C)C(=O)c3ccccc3C2=O)C(=O)c2ccccc2C1=O | > 45
 | 45 | CN1CCN(CCCNC(=O)CCCC2=C(CCCC(=O)NCCCN3CCN(C)CC3)C(=O)c3c(O)cccc3C2=O)CC1 | > 59
5.8 10e4 M-1 s-1 |  | CC1=C(CCCCC(=O)NCCCCNCCCNC(=O)CCCCC2=C(C)C(=O)c3ccccc3C2=O)C(=O)c2ccccc2C1=O | 11.9
11.4 10e4 M-1 s-1 |  | CC1=C(CCCCC(=O)NCCCNCCCNC(=O)CCCCC2=C(C)C(=O)c3cccc(O)c3C2=O)C(=O)c2c(O)cccc2C1=O | 11.1
 | 40 | CC1=C(CCCC(=O)NCCCN2CCN(C)CC2)C(=O)c2c(O)cccc2C1=O | 66
2.3 10e4 M-1 s-1 |  | CC1=C(CCCC(=O)NCCCCNCCCNC(=O)CCCC2=C(C)C(=O)c3ccccc3C2=O)C(=O)c2ccccc2C1=O | > 48
3.3 10e4 M-1 s-1 |  | CC1=C(CCCCCC(=O)NCCCN2CCN(CCCNC(=O)CCCCCC3=C(C)C(=O)c4ccccc4C3=O)CC2)C(=O)c2ccccc2C1=O | 14.3
6.5 10e4 M-1 s-1 |  | CC1=C(CCCC(=O)NCCCNCCCNC(=O)CCCC2=C(C)C(=O)c3cccc(O)c3C2=O)C(=O)c2c(O)cccc2C1=O | 46.7
